# Results of several laboratories.
# Protocols differ between the studies behind these lines.
# Organism: Escherichia coli
# Read-out: microbial growth
Structure (SMILES),assay,system,setting,MIC
COC(=O)c1cc(-c2cccc(NC(=O)Nc3ccccc3F)c2)on1,broth dilution,ATCC25922,,> 64 µg/mL
CC1(C)S[C@@H]2[C@H](NC(=O)[C@H](N)c3ccccc3)C(=O)N2[C@H]1C(=O)O,broth dilution,ATCCBAA2469,,> 64 µg/mL
CN[C@@H]1[C@H](O)[C@H](NC)[C@H]2O[C@@]3(O)C(=O)C[C@@H](C)O[C@H]3O[C@@H]2[C@H]1O,broth dilution,"K12, K12",,25 µg/mL
C[n+]1ccc(/C=C2\Sc3ccccc3N2CCCN2CCCCC2)c2ccccc21.[I-],broth dilution,ATCCBAA2469,,4 µg/mL
CCCCCCC#Cc1cncc(-c2nnc(Sc3ccc([N+](=O)[O-])cc3[N+](=O)[O-])n2C)c1,,,,≥ 20 µg/mL
COC(=O)c1cc(-c2ccc(OC)c(NC(=O)Nc3ccc(Cl)c(Cl)c3)c2)on1,broth dilution,ATCC25922,,> 64 µg/mL
C[C@H]1COCCN1c1nc(NCc2cccnc2C(F)(F)F)c2cccnc2n1,broth dilution,25922,,128 µg/mL
CCCCCCCCCCCC(=O)OC[C@H]1O[C@@H](n2cc(C)c(=O)[nH]c2=O)C[C@@H]1O,broth dilution,,,2 µg/mL
COC(=O)c1cc(-c2cccc(NC(=S)Nc3cccc(Cl)c3)c2)on1,broth dilution,ATCC25922,,> 64 µg/mL
CC(=O)C1=C(O)C(CC(C)C)NC1=O (stereo not drawn),,"K12, K12",,> 200 µg/mL
CSc1ccc(/C=C/c2cc(/C=C3\Sc4ccccc4N3CCCN3CCCC3)c3ccccc3[n+]2C)cc1.[I-],broth dilution,ATCCBAA2469,,32 µg/mL
C[C@H]1COc2c(N3CCN(C)CC3)c(F)cc3c(=O)c(C(=O)O)cn1c23,broth dilution,ATCC25922,,0.0156 µg/mL
CC1CCN(CCCN2/C(=C/c3cc[n+](C)c4ccccc34)Sc3ccccc32)CC1.[I-],broth dilution,ATCCBAA2469,,0.5 µg/mL
COC(=O)c1cc(-c2cccc(NC(=O)Nc3ccc(F)cc3)c2)on1,broth dilution,ATCC25922,,> 64 µg/mL
CC1(C)S[C@@H]2[C@H](NC(=O)[C@H](N)c3ccccc3)C(=O)N2[C@H]1C(=O)O,broth dilution,MDR,16 h,32 µg/mL
Cc1cc(/C=C2\Sc3ccccc3N2CCCN2CCCCC2)c2ccccc2[n+]1C.[I-],broth dilution,ATCCBAA2469,,4 µg/mL
Fc1c(F)c(F)c(-c2c(F)c(F)c(F)c(F)c2F)c(F)c1F,,ATCC25922,,> 250 µg/mL
COC(=O)c1cc(-c2cccc(NC(=O)Nc3ccc(Cl)cc3Cl)c2)on1,broth dilution,ATCC25922,,> 64 µg/mL
